Measurements taken from ChEMBL document CHEMBL1649390, “New (RS)-benzoxazepin-purines with antitumour activity: The chiral switch from (RS)-2,6-dichloro-9-[1-(p-nitrobenzenesulfonyl)-1,2,3,5-tetrahydro-4,1-benzoxazepin-3-yl]-9H-purine” (Eur J Med Chem, 2011).

Experiments:
MCF7 [1] = experiment: Cytotoxicity against human MCF7 cells expressing wild type p53 and ras mutant […]; type: functional, cell-based
MDA-MB-231 [2] = experiment: Cytotoxicity against human MDA-MB-231 cells expressing high level of p53 […]; type: functional, cell-based
[3] = Cytotoxicity against human MCF10A cells […] by SRB assay; type: cell-based; conditions: MCF-10A
[4] = Therapeutic index, ratio of IC50 for human MCF10A cells to IC50 for human MCF7 cells expressing wild type p53 and ras mutant; type: cell-based; conditions: MCF10A cells versus MCF7 cells (wild type p53, ras mutant), read-out: Ratio IC50
Outline: (§1)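 Ratio of IC50 in non-tumour MCF-10A to IC50 in the tumour line, both from the SRB growth assay described for cytotoxicity.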

[5] = Therapeutic index, ratio of IC50 for human MCF10A cells to IC50 for human MDA-MB-231 cells expressing high level of p53; type: cell-based; conditions: MCF10A cells versus MDA-MB-231 cells (high level of p53), read-out: Ratio IC50; outline: as §1
MCF7 [6] = experiment: Induction of apoptosis in human MCF7 cells assessed as cell viability at IC50 concentration after 24 hrs using V-FITC and propidium iodide staining by flow cytometry (reference value: 90.42 +/- 0.63 %); type: functional
MCF7 [7] = experiment: Induction of apoptosis in human MCF7 cells assessed as necrotic cells at IC50 concentration after 24 hrs using V-FITC and propidium iodide staining by flow cytometry (reference value: 9.55 +/- 0.21 %); type: functional
MCF7 [8] = experiment: Induction of apoptosis in human MCF7 cells assessed as early apoptotic cells at IC50 concentration after 24 hrs using V-FITC and propidium iodide staining by flow cytometry relative to control; type: functional
MCF7 [9] = experiment: Induction of apoptosis in human MCF7 cells assessed as late apoptotic cells at IC50 concentration after 24 hrs using V-FITC and propidium iodide staining by flow cytometry (reference value: 0.03 +/- 0.01 %); type: functional
MCF7 [10] = experiment: Induction of apoptosis in human MCF7 cells assessed as necrotic cells at IC50 concentration after 48 hrs using V-FITC and propidium iodide staining by flow cytometry (reference value: 12.61 +/- 7.50 %); type: functional
MCF7 [11] = experiment: Induction of apoptosis in human MCF7 cells assessed as early apoptotic cells at IC50 concentration after 48 hrs using V-FITC and propidium iodide staining by flow cytometry relative to control; type: functional
MCF7 [12] = experiment: Induction of apoptosis in human MCF7 cells assessed as late apoptotic cells at IC50 concentration after 24 hrs using V-FITC and propidium iodide staining by flow cytometry (reference value: 1.11 +/- 0.24 %); type: functional
MCF7 [13] = experiment: Induction of apoptosis in human MCF7 cells assessed as viable cells at IC50 concentration after 48 hrs using V-FITC and propidium iodide staining by flow cytometry (reference value: 86.26 +/- 7.25 %)
[14] = Cell cycle arrest in human MCF10A cells assessed as accumulation at G0/G1 phase after 48 hrs using propidium iodide staining by flow cytometry (reference value: 65.70 +/- 1.14 %); type: ADME, cell-based; conditions: mcf-10a
[15] = Cell cycle arrest in human MCF10A cells assessed as accumulation at G2/M phase after 48 hrs using propidium iodide staining by flow cytometry (reference value: 12.55 +/- 0.68 %); type: ADME, cell-based; conditions: mcf-10a
[16] = Cell cycle arrest in human MCF10A cells assessed as accumulation at S phase after 48 hrs using propidium iodide staining by flow cytometry (reference value: 21.78 +/- 0.46 %); type: ADME, cell-based; conditions: mcf-10a
MCF7 [17] = experiment: Cell cycle arrest in human MCF7 cells assessed as accumulation at G0/G1 phase after 48 hrs using propidium iodide staining by flow cytometry (reference value: 89.88 +/- 1.73 %); type: functional
MCF7 [18] = experiment: Cell cycle arrest in human MCF7 cells assessed as accumulation at G2/M phase after 48 hrs using propidium iodide staining by flow cytometry (reference value: 1.57 +/- 2.12 %); type: functional
MCF7 [19] = experiment: Cell cycle arrest in human MCF7 cells assessed as accumulation at S phase after 48 hrs using propidium iodide staining by flow cytometry (reference value: 8.55 +/- 0.40 %); type: functional
MDA-MB-231 [20] = experiment: Cell cycle arrest in human MDA-MB-231 cells assessed as accumulation at G0/G1 phase after 48 hrs using propidium iodide staining by flow cytometry (reference value: 42.06 +/- 0.01 %); type: functional
MDA-MB-231 [21] = experiment: Cell cycle arrest in human MDA-MB-231 cells assessed as accumulation at G2/M phase after 48 hrs using propidium iodide staining by flow cytometry (reference value: 31.59 +/- 0.03 %); type: functional
MDA-MB-231 [22] = experiment: Cell cycle arrest in human MDA-MB-231 cells assessed as accumulation at S phase after 48 hrs using propidium iodide staining by flow cytometry (reference value: 26.35 +/- 0.03 %); type: functional

SMILES | IC50 (MCF7 [1]) | IC50 (MDA-MB-231 [2]) | IC50 [3] | selectivity ratio [4] | selectivity ratio [5] | Activity (MCF7 [6]) | Activity (MCF7 [7]) | Activity (MCF7 [8]) | Activity (MCF7 [9]) | Activity (MCF7 [10]) | Activity (MCF7 [11]) | Activity (MCF7 [12]) | viability (MCF7 [13]) | further results
Cc1cn(C2CN(S(=O)(=O)c3ccc([N+](=O)[O-])cc3)c3ccccc3CO2)c(=O)[nH]c1=O (stereo not drawn) | 39.8 µM |  |  |  |  |  |  |  |  |  |  |  |  | 
O=[N+]([O-])c1ccccc1S(=O)(=O)N1CC(n2cnc3c(Cl)nc(Cl)nc32)OCc2ccccc21 (racemic) | 0.383 µM | 280 nM | 1530 nM | 4 | 5.5 | 91.65% | 8.33% | 0.01% | 0.01% | 3.43% | 19.61% | 2.64% | 74.31% | 
O=[N+]([O-])c1ccc(S(=O)(=O)N2CC(n3cnc4c(Br)ncnc43)OCc3ccccc32)cc1 (racemic) | 1.23 µM |  |  |  |  | 95.7% | 4.26% | 0.01% | 0.01% | 10.92% | 35.64% | 2.4% | 51.04% | 
O=[N+]([O-])c1ccccc1S(=O)(=O)N1CC(n2cnc3c(Br)ncnc32)OCc2ccccc21 (racemic) | 3.62 µM |  |  |  |  | 91.95% | 8.04% | 0% | 0% | 3.76% | 24.43% | 4.19% | 67.6% | 
Nc1ccccc1S(=O)(=O)N1CC(n2cnc3c(Cl)nc(Cl)nc32)OCc2ccccc21 (racemic) | 0.82 µM | 467 nM | 1520 nM | 1.85 | 3.25 | 82.1% | 17.61% | 0.02% | 0.28% | 1.99% | 18.89% | 2.77% | 76.34% | 
O=S(=O)(c1ccccc1NO)N1CC(n2cnc3c(Cl)nc(Cl)nc32)OCc2ccccc21 (racemic) | 1.53 µM | 487 nM | 1230 nM | 0.8 | 2.53 | 90.86% | 9.11% | 0% | 0.11% | 5.52% | 18.73% | 4.92% | 70.82% | 
c1ccc(Sc2nc(Sc3ccccc3)c3ncn(C4CNc5ccccc5CO4)c3n2)cc1 (racemic) | 9.71 µM |  |  |  |  | 87.29% | 12.68% | 0% | 0.07% | 4.98% | 18.64% | 4.52% | 71.84% | 
Clc1nc(Sc2ccccc2)c2ncn(C3CNc4ccccc4CO3)c2n1 (racemic) | 13.8 µM |  |  |  |  | 83.09% | 7.55% | 0.07% | 0.07% | 4.01% | 15.81% | 3.88% | 76.3% | 
COC(CN(c1ccccc1CO)S(=O)(=O)c1ccc([N+](=O)[O-])cc1)n1cnc2c(Cl)nc(Cl)nc21 (racemic) | 0.355 µM | 409 nM | 1860 nM | 5.25 | 4.55 | 94.76% | 4.88% | 0.02% | 0.18% | 4.81% | 43.3% | 2.17% | 49.71% | 
O=[N+]([O-])c1ccccc1S(=O)(=O)N1CC(n2cnc3nc(Cl)nc(Cl)c32)OCc2ccccc21 (racemic) | 0.99 µM | 318 nM | 1260 nM | 1.27 | 4 | 95.03% | 4.94% | 0.02% | 0.02% | 2.48% | 13.93% | 3.8% | 79.78% | 
Cc1cn(C2CS(=O)(=O)c3ccccc3CO2)c(=O)[nH]c1=O (racemic) | 12.7 µM |  |  |  |  |  |  |  |  |  |  |  |  | 
Cc1cn(C2C[S+]([O-])c3ccccc3CO2)c(=O)[nH]c1=O (racemic) | 30.1 µM |  |  |  |  |  |  |  |  |  |  |  |  | 
Cc1cn(C2CN(S(=O)(=O)c3ccccc3[N+](=O)[O-])c3ccccc3CO2)c(=O)[nH]c1=O (racemic) | 45.2 µM |  |  |  |  |  |  |  |  |  |  |  |  | 
O=c1[nH]cc(F)c(=O)[nH]1 [FLUOROURACIL] |  |  |  |  |  |  |  |  |  |  |  |  |  | Activity [14]: 34.2%; Activity [15]: 9.56%; Activity [16]: 55.74%; Activity (MCF7 [17]): 87.4%; Activity (MCF7 [18]): 8.06%; Activity (MCF7 [19]): 6.06%; Activity (MDA-MB-231 [20]): 38.98%; Activity (MDA-MB-231 [21]): 25.63%; Activity (MDA-MB-231 [22]): 35.39%
CC(=O)O[C@H]1C(=O)[C@@]2(C)[C@H]([C@H](OC(=O)c3ccccc3)[C@]3(O)C[C@H](OC(=O)[C@H](O)[C@@H](NC(=O)c4ccccc4)c4ccccc4)C(C)=C1C3(C)C)[C@]1(OC(C)=O)CO[C@@H]1C[C@@H]2O [PACLITAXEL] |  |  |  |  |  |  |  |  |  |  |  |  |  | Activity [14]: 36.76%; Activity [15]: 23.5%; Activity [16]: 39.75%; Activity (MCF7 [17]): 62.48%; Activity (MCF7 [18]): 18.5%; Activity (MCF7 [19]): 19.01%; Activity (MDA-MB-231 [20]): 100%; Activity (MDA-MB-231 [21]): 0%; Activity (MDA-MB-231 [22]): 0%
